Data as given in ChEMBL document CHEMBL2331304, “N1,N3-disubstituted uracils as nonnucleoside inhibitors of HIV-1 reverse transcriptase” (Bioorg Med Chem, 2013).
Calls of active or inactive are those of the source. The calls are words filed in the database; no cut-off is given here.

Legend:
[1] = tested on: Feline coronavirus; experiment: Antiviral activity against Feline coronavirus; type: functional, organism-based
[2] = tested on: Influenza A virus; experiment: Antiviral activity against Influenza A virus H3N2; type: functional, organism-based
[3] = tested on: Human alphaherpesvirus 3; experiment: Antiviral activity against Varicella zoster virus; type: functional, organism-based
How it was run: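 VZV strain Oka and the TK− strain 07-1 were inoculated at 20 PFU onto confluent cell monolayers in the presence of varying compound concentrations. Plaque formation was recorded once complete in untreated infected controls.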

[4] = tested on: Human immunodeficiency virus 1; experiment: Antiviral activity against HIV1 3B infected in human MT4 cells assessed as inhibition of virus-induced cytopathic effect after 4 days by MTT assay; type: functional, organism-based; conditions: Human immunodeficiency virus 1, 3B, MT4, 96 h
How it was run: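 HIV-1 in MT-4 cells at 1 × 10^5 cells/ml, infected at MOI 0.02 (virus stock titrated as CCID50), then plated immediately onto varying compound concentrations. After 4 days at 37 °C, viable cells counted by MTT.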

[5] = tested on: Punta Toro virus; experiment: Antiviral activity against Punta Toro virus; type: functional, organism-based
[6] = tested on: Human alphaherpesvirus 2; experiment: Antiviral activity against Human herpesvirus 2; type: functional, organism-based
How it was run: (§1)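 Confluent HEL, Vero, HeLa or MDCK monolayers (cell type per virus not specified) were inoculated with 100 CCID50 of virus, with a range of compound concentrations. Strains were HSV-1 KOS and TK− ACV-resistant KOS, HSV-2 Lyons and G, and HCMV AD-169 and Davis. Cytopathicity or plaques were scored once complete in untreated infected controls.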

[7] = tested on: Vesicular stomatitis virus; experiment: Antiviral activity against Vesicular stomatitis virus; type: functional, organism-based
[8] = tested on: Influenza B virus; experiment: Antiviral activity against influenza B virus; type: functional, organism-based
[9] = tested on: Influenza A virus; experiment: Antiviral activity against Influenza A virus H1N1; type: functional, organism-based
[10] = target: Human immunodeficiency virus type 1 reverse transcriptase (Human immunodeficiency virus 1, UniProt Q72547); experiment: Non-competitive inhibition of wild type HIV1 reverse transcriptase p66/p51 after 30 mins by liquid scintillation counting
[11] = tested on: Human alphaherpesvirus 1; experiment: Antiviral activity against Human herpesvirus 1; type: functional, organism-based; how it was run: as §1
[12] = tested on: Vaccinia virus; experiment: Antiviral activity against Vaccinia virus; type: functional, organism-based; conditions: Orthopoxvirus vaccinia
[13] = tested on: MT4; experiment: Cytotoxicity against human MT4 cells after 4 days by MTT assay; type: cell-based; conditions: mt4, 96 h
[14] = tested on: Human respirovirus 3; experiment: Antiviral activity against Parainfluenza virus 3; type: functional, organism-based
[15] = tested on: Respiratory syncytial virus; experiment: Antiviral activity against Respiratory syncytial virus; type: functional, organism-based
[16] = tested on: Mammalian orthoreovirus 1; experiment: Antiviral activity against Reovirus 1; type: functional, organism-based
[17] = tested on: Sindbis virus; experiment: Antiviral activity against Sindbis virus; type: functional, organism-based
[18] = tested on: Coxsackievirus B4; experiment: Antiviral activity against Coxsackievirus B4; type: functional, organism-based

Row | Structure (SMILES) | Activity [1] | Activity [2] | Activity [3] | EC50 [4] [µM] | Activity [5] | Activity [6] | Activity [7] | Activity [8] | Activity [9] | Ki [10] [µM] | Activity [11] | Activity [12] | CC50 [13] [µM] | Activity [14] | Activity [15] | Activity [16] | Activity [17] | Activity [18]
1 | Cc1ccc(Cn2c(=O)ccn(CCOc3ccc(C)cc3)c2=O)cc1 | inactive | inactive | inactive | > 250 | inactive | inactive | inactive | inactive | inactive | 47 | inactive | inactive | 250 | inactive | inactive | inactive | inactive | inactive
2 | Cc1ccc(OCCn2ccc(=O)n(CCc3ccccc3)c2=O)cc1 | inactive | inactive | inactive | > 129 | inactive | inactive | inactive | inactive | inactive | 6.5 | inactive | inactive | 129 | inactive | inactive | inactive | inactive | inactive
3 | Cc1ccc(OCCn2ccc(=O)n(Cc3c(C)cc(C)cc3C)c2=O)cc1 | inactive | inactive | inactive | > 133 | inactive | inactive | inactive | inactive | inactive | > 100 | inactive | inactive | 133 | inactive | inactive | inactive | inactive | inactive
4 | Cc1ccc(OCCn2cc(C)c(=O)n(Cc3ccccc3)c2=O)cc1 | inactive | inactive | inactive | > 356 | inactive | inactive | inactive | inactive | inactive | 1 | inactive | inactive | > 356 | inactive | inactive | inactive | inactive | inactive
5 | O=c1ccn(CCOc2ccc3ccccc3c2)c(=O)n1Cc1ccccc1 | inactive | inactive | inactive | > 37 | inactive | inactive | inactive | inactive | inactive | 1 | inactive | inactive | 37 | inactive | inactive | inactive | inactive | inactive
6 | Cc1ccc(OCCn2ccc(=O)n(Cc3ccccc3C)c2=O)cc1 | inactive | inactive | inactive | > 46 | inactive | inactive | inactive | inactive | inactive | > 100 | inactive | inactive | 46 | inactive | inactive | inactive | inactive | inactive
7 | CC(C)(C)c1ccc(OCCn2ccc(=O)n(Cc3ccccc3)c2=O)cc1 | inactive | inactive | inactive | > 63 | inactive | inactive | inactive | inactive | inactive | 15 | inactive | inactive | 63 | inactive | inactive | inactive | inactive | inactive
8 | Cc1cc(C)cc(OCCn2ccc(=O)n(Cc3ccccc3)c2=O)c1 | inactive | inactive | inactive | > 46 | inactive | inactive | inactive | inactive | inactive | > 100 | inactive | inactive | 46 | inactive | inactive | inactive | inactive | inactive
9 | Cc1ccc(OCCn2c(=O)n(Cc3ccccc3)c(=O)c3ccccc32)cc1 | inactive | inactive | inactive | > 25 | inactive | inactive | inactive | inactive | inactive | 1 | inactive | inactive | 25 | inactive | inactive | inactive | inactive | inactive
10 | Cc1ccc(OCCn2ccc(=O)n(Cc3ccccc3)c2=O)cc1C | inactive | inactive | inactive | > 60 | inactive | inactive | inactive | inactive | inactive | > 100 | inactive | inactive | 60 | inactive | inactive | inactive | inactive | inactive
11 | Cc1ccnc2c1NC(=O)c1cccnc1N2C1CC1 [NEVIRAPINE] |  |  |  | 0.048 |  |  |  |  |  |  |  |  | > 4 |  |  |  |  | 
12 | O=c1ccn(CCOc2ccc(Cl)cc2)c(=O)n1Cc1ccccc1 | inactive | inactive | inactive | > 36 | inactive | inactive | inactive | inactive | inactive | 22 | inactive | inactive | 36 | inactive | inactive | inactive | inactive | inactive
